Data from ChEMBL document CHEMBL1138546, “Synthesis and antimalarial activity of hydroxyethylpiperazine derivatives” (Eur J Med Chem, 2009).
In brackets after ≈: the same amount, converted by molar mass.

Assays:
Plasmodium falciparum = assay: Antimalarial activity after 24 hrs against chloroquine-resistant Plasmodium falciparum W2 by [3H]hypoxanthine uptake; type: functional, organism-based
Procedure, shortened: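 P. falciparum cultured in human O+ erythrocytes, 5% hematocrit, RPMI 1640 plus 10% human plasma. Sorbitol-synchronized trophozoites set at 2% parasitaemia, 2.5% hematocrit with ethanol-dissolved compounds at various concentrations in hypoxanthine-free RPMI 1640; chloroquine reference in each run. Growth read by [³H]-hypoxanthine incorporation; IC50 versus drug-free controls from curve fitting of dose-response data.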

[1] = Cytotoxicity against mouse J774 cells assessed as cell viability at 0.1 ug/ml after 24 hrs by MTT assay; type: cell-based; conditions: read-out: Activity
Procedure, shortened: (§1)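 Murine J774 monocyte/macrophages seeded at 2×10^6 cells/well, left 1 h at 37 °C, 5% CO2 in RPMI 1640 with 10% fetal bovine serum, 2 mM L-glutamine, 25 µg/ml gentamicin, pH 7.4. Adherent cells exposed to compounds (0.1–100 µg/ml) for 20 h, then MTT (5 mg/ml) added for 4 h. Formazan dissolved in DMSO, absorbance read at 540 nm. Result given as percent viability.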

[2] = Cytotoxicity against mouse J774 cells assessed as cell viability at 1 ug/ml after 24 hrs by MTT assay; type: cell-based; conditions: read-out: Activity; procedure, shortened: as §1
[3] = Cytotoxicity against mouse J774 cells assessed as cell viability at 10 ug/ml after 24 hrs by MTT assay; type: cell-based; conditions: read-out: Activity; procedure, shortened: as §1
[4] = Cytotoxicity against mouse J774 cells assessed as cell viability at 100 ug/ml after 24 hrs by MTT assay; type: cell-based; conditions: read-out: Activity; procedure, shortened: as §1

Row | SMILES | IC50 (Plasmodium falciparum) | viability at 24 h, 0.1 ug/ml [1] | viability at 24 h, 1 ug/ml [2] | viability at 24 h, 10 ug/ml [3] | viability at 24 h, 100 ug/ml [4]
1 | CC(C)(C)OC(=O)N[C@@H](Cc1ccccc1)[C@H](O)CN1CCN(Cc2ccc(N)cc2)CC1 | 15.8 µg/mL (≈ 34.8 µM) | 100% | 98% | 98% | 85%
2 | CN1CCN(C[C@@H](O)[C@H](Cc2ccccc2)NC(=O)OC(C)(C)C)CC1 | > 50 µg/mL | 94% | 100% | 100% | 100%
3 | COc1ccc(CN2CCN(C[C@@H](O)[C@H](Cc3ccccc3)NC(=O)OC(C)(C)C)CC2)cc1OC | 7 µg/mL (≈ 14 µM) | 100% | 100% | 100% | 83%
4 | CC(C)(C)OC(=O)N[C@@H](Cc1ccccc1)[C@H](O)CN1CCN(Cc2ccc(Cl)cc2)CC1 | 7.7 µg/mL (≈ 16.2 µM) | 100% | 100% | 100% | 88%
5 | CC(C)(C)OC(=O)N[C@@H](Cc1ccccc1)[C@H](O)CN1CCN(c2ccccc2)CC1 | > 50 µg/mL | 100% | 95% | 94% | 58%
6 | CC(C)(C)OC(=O)N[C@@H](Cc1ccccc1)[C@H](O)CN1CCN(Cc2ccc(F)cc2)CC1 | 7.5 µg/mL (≈ 16.4 µM) | 100% | 100% | 99% | 90%
7 | Cc1cccc(C)c1OCC(=O)N[C@@H](Cc1ccccc1)[C@@H](O)C[C@H](Cc1ccccc1)NC(=O)[C@H](C(C)C)N1CCCNC1=O [LOPINAVIR] | 1.7 µg/mL (≈ 2.7 µM) |  |  |  | 
8 | CC(C)(C)OC(=O)N[C@@H](Cc1ccccc1)[C@H](O)CN1CCN(Cc2ccc3c(c2)OCO3)CC1 | 5.1 µg/mL (≈ 10.5 µM) | 100% | 98% | 100% | 82%
9 | CC(C)(C)OC(=O)N[C@@H](Cc1ccccc1)[C@H](O)CN1CCNCC1 | > 50 µg/mL | 100% | 100% | 100% | 65%
10 | CC(C)(C)OC(=O)N[C@@H](Cc1ccccc1)[C@H](O)CN1CCN(Cc2ccc([N+](=O)[O-])cc2)CC1 | 23.5 µg/mL (≈ 48.5 µM) | 100% | 100% | 98% | 81%
11 | CC(C)(C)OC(=O)N[C@@H](Cc1ccccc1)[C@H](O)CN1CCN(Cc2ccccc2)CC1 | 14.9 µg/mL (≈ 33.9 µM) | 95% | 100% | 100% | 100%
12 | CC(C)(C)NC(=O)[C@@H]1C[C@@H]2CCCC[C@@H]2CN1C[C@@H](O)[C@H](Cc1ccccc1)NC(=O)[C@H](CC(N)=O)NC(=O)c1ccc2ccccc2n1 [SAQUINAVIR] | 7 µg/mL (≈ 10.4 µM) |  |  |  | 
13 | COc1ccc(CN2CCN(C[C@@H](O)[C@H](Cc3ccccc3)NC(=O)OC(C)(C)C)CC2)cc1 | 6.2 µg/mL (≈ 13.2 µM) | 100% | 100% | 100% | 85%
